≈ marks a conversion by molar mass, not a printed value. Calls of active or inactive are those of the source. No cut-off for these calls is given here.
Assays:
Escherichia coli [1] = test: Antibacterial activity against Escherichia coli ATCC 25922 assessed as reduction in bacterial growth incubated for 24 hrs by broth microdilution method; assay type: functional
Method in brief: (§1)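 Cation-adjusted Mueller-Hinton broth microdilution per EUCAST, modified; compounds from DMSO stocks, final DMSO ≤1% v/v; scale starting from 0.49 µM. Static incubation at 35 ± 2 °C, dark, humidified, read at 24 and 48 h. MIC = lowest concentration with no visible growth by eye; duplicates, parallel readings within one dilution step; growth and medium/DMSO controls included.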

Staphylococcus aureus [2] = test: Antibacterial activity against methicillin-resistant Staphylococcus aureus ATCC 43300 assessed as reduction in bacterial growth incubated for 24 hrs by broth microdilution method; assay type: functional
Method in brief: (§2)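 EUCAST-based broth microdilution in cation-adjusted Mueller-Hinton broth. DMSO stocks, final DMSO ≤1% v/v, concentration scale starting from 0.49 µM. Static incubation at 35 ± 2 °C, dark and humidified. Run in duplicate, accepted only if parallel MICs differ by at most one dilution step. MIC is the lowest concentration with no visible growth by naked eye.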

Staphylococcus aureus [3] = test: Antibacterial activity against Staphylococcus aureus ATCC 29213 assessed as reduction in bacterial growth incubated for 48 hrs by broth microdilution method; assay type: functional; method in brief: as §1
[4] = test system: Staphylococcus epidermidis; test: Antibacterial activity against Staphylococcus epidermidis ATCC 12228 assessed as reduction in bacterial growth incubated for 48 hrs by broth microdilution method; assay type: functional; method in brief: as §1
Enterococcus faecalis [5] = test: Antibacterial activity against Enterococcus faecalis ATCC 29212 assessed as reduction in bacterial growth incubated for 48 hrs by broth microdilution method; assay type: functional; method in brief: as §1
HK-2 = test: Cytotoxicity against human HK-2 cells assessed as reduction in cell viability incubated for 24 hrs by cell-titer 96 aqueous one solution cell proliferation assay; assay type: cell-based; details: HK-2, 24 h
HepG2 [6] = test: Antiproliferative activity against human HepG2 cells assessed as increase in caspase 3/7 level at 100 uM incubated for 24 hrs by Caspase-glo reagent based microplate reader analysis relative to control; assay type: functional
Method in brief: (§3)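 HepG2 cells seeded at 15 000/well, compounds diluted in complete MEM, 24 h at 37 °C, 5% CO2; untreated vehicle controls. Caspase-Glo 3/7 reagent added, shaken 350 rpm at room temperature 60 min in dark, luminescence read. Expressed as fold of untreated control; triplicate wells, mean ± SD with n = 6.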

HepG2 [7] = test: Cytotoxicity against human HepG2 cells assessed as reduction in cell viability incubated for 24 hrs by cell-titer 96 aqueous one solution cell proliferation assay; assay type: functional, cell-based; details: HepG2, 24 h
[8] = test system: Staphylococcus epidermidis; test: Antibacterial activity against Staphylococcus epidermidis ATCC 12228 assessed as reduction in bacterial growth incubated for 24 hrs by broth microdilution method; assay type: functional; method in brief: as §1
Staphylococcus aureus [9] = test: Antibacterial activity against Staphylococcus aureus ATCC 29213 assessed as reduction in bacterial growth incubated for 24 hrs by broth microdilution method; assay type: functional; method in brief: as §1
Escherichia coli [10] = test: Antibacterial activity against Escherichia coli ATCC 25922 assessed as reduction in bacterial growth incubated for 48 hrs by broth microdilution method; assay type: functional; method in brief: as §1
Staphylococcus aureus [11] = test: Antibacterial activity against methicillin-resistant Staphylococcus aureus ATCC 43300 assessed as reduction in bacterial growth incubated for 48 hrs by broth microdilution method; assay type: functional; method in brief: as §2
Enterococcus faecalis [12] = test: Antibacterial activity against Enterococcus faecalis ATCC 29212 assessed as reduction in bacterial growth incubated for 24 hrs by broth microdilution method; assay type: functional; method in brief: as §1
Pichia kudriavzevii [13] = test: Antifungal activity against Candida krusei ATCC 6258 assessed as reduction in fungal growth incubated for 48 hrs by broth microdilution method based spectrophotometric analysis; assay type: functional
Pichia kudriavzevii [14] = test: Antifungal activity against Candida krusei ATCC 6258 assessed as reduction in fungal growth incubated for 24 hrs by broth microdilution method based spectrophotometric analysis; assay type: functional
Lichtheimia corymbifera [15] = test: Antifungal activity against Lichtheimia corymbifera CCM 8077 assessed as reduction in fungal growth incubated for 24 hrs by broth microdilution method based spectrophotometric analysis; assay type: functional
Candida albicans [16] = test: Antifungal activity against Candida albicans ATCC 24443 assessed as reduction in fungal growth incubated for 48 hrs by broth microdilution method based spectrophotometric analysis; assay type: functional
Candida albicans [17] = test: Antifungal activity against Candida albicans ATCC 24443 assessed as reduction in fungal growth incubated for 24 hrs by broth microdilution method based spectrophotometric analysis; assay type: functional
Candida parapsilosis [18] = test: Antifungal activity against Candida parapsilosis ATCC 22019 assessed as reduction in fungal growth incubated for 48 hrs by broth microdilution method based spectrophotometric analysis; assay type: functional; details: Lodderomyces parapsilosis
[19] = test system: Trichophyton interdigitale; test: Antifungal activity against Trichophyton interdigitale ATCC 9533 assessed as reduction in fungal growth incubated for 72 hrs by broth microdilution method based spectrophotometric analysis; assay type: functional
Lichtheimia corymbifera [20] = test: Antifungal activity against Lichtheimia corymbifera CCM 8077 assessed as reduction in fungal growth incubated for 48 hrs by broth microdilution method based spectrophotometric analysis; assay type: functional
Candida parapsilosis [21] = test: Antifungal activity against Candida parapsilosis ATCC 22019 assessed as reduction in fungal growth incubated for 24 hrs by broth microdilution method based spectrophotometric analysis; assay type: functional; details: Lodderomyces parapsilosis
[22] = test system: Trichophyton interdigitale; test: Antifungal activity against Trichophyton interdigitale ATCC 9533 assessed as reduction in fungal growth incubated for 120 hrs by broth microdilution method based spectrophotometric analysis; assay type: functional
Lichtheimia corymbifera [23] = test: Antifungal activity against Lichtheimia corymbifera CCM 8077 assessed as reduction in fungal growth incubated for 48 hrs by broth microdilution method; assay type: functional
Method in brief: (§4)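 Broth microdilution per EUCAST (yeasts and moulds), modified: twofold dilutions from DMSO (final ≤1% v/v) in RPMI-1640 with L-glutamine, 2% glucose, MOPS-buffered pH 7.0; scale from 0.49 µM. Static, dark, humidified, 35 ± 2 °C for 24 and 48 h (Trichophyton interdigitale 72 and 120 h). MIC = complete visible inhibition by eye; duplicates within one dilution step.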

Candida parapsilosis [24] = test: Antifungal activity against Candida parapsilosis ATCC 22019 assessed as reduction in fungal growth incubated for 48 hrs by broth microdilution method; assay type: functional; details: Lodderomyces parapsilosis; method in brief: as §4
Candida parapsilosis [25] = test: Antifungal activity against Candida parapsilosis ATCC 22019 assessed as reduction in fungal growth incubated for 24 hrs by broth microdilution method; assay type: functional; details: Lodderomyces parapsilosis; method in brief: as §4
[26] = test system: Trichophyton interdigitale; test: Antifungal activity against Trichophyton interdigitale ATCC 9533 assessed as reduction in fungal growth incubated for 72 hrs by broth microdilution method; assay type: functional; method in brief: as §4
HepG2 [27] = test: Antiproliferative activity against human HepG2 cells assessed as increase in caspase 3/7 level at 1 uM incubated for 24 hrs by Caspase-glo reagent based microplate reader analysis relative to control; assay type: functional; method in brief: as §3
Lichtheimia corymbifera [28] = test: Antifungal activity against Lichtheimia corymbifera CCM 8077 assessed as reduction in fungal growth incubated for 24 hrs by broth microdilution method; assay type: functional; method in brief: as §4
Pichia kudriavzevii [29] = test: Antifungal activity against Candida krusei ATCC 6258 assessed as reduction in fungal growth incubated for 24 hrs by broth microdilution method; assay type: functional; method in brief: as §4
Pichia kudriavzevii [30] = test: Antifungal activity against Candida krusei ATCC 6258 assessed as reduction in fungal growth incubated for 48 hrs by broth microdilution method; assay type: functional; method in brief: as §4
Candida albicans [31] = test: Antifungal activity against Candida albicans ATCC 24443 assessed as reduction in fungal growth incubated for 24 hrs by broth microdilution method; assay type: functional; method in brief: as §4
[32] = test system: Trichophyton interdigitale; test: Antifungal activity against Trichophyton interdigitale ATCC 9533 assessed as reduction in fungal growth incubated for 120 hrs by broth microdilution method; assay type: functional; method in brief: as §4
Candida albicans [33] = test: Antifungal activity against Candida albicans ATCC 24443 assessed as reduction in fungal growth incubated for 48 hrs by broth microdilution method; assay type: functional; method in brief: as §4
Serratia marcescens = test: Antibacterial activity against clinical isolate Serratia marcescens assessed as reduction in bacterial growth measured for 24 to 48 hrs by broth microdilution method; assay type: functional, organism-based; details: time 24-48 hrs; method in brief: as §1
Staphylococcus aureus [34] = test: Antibacterial activity against methicillin-susceptible Staphylococcus aureus CCM 4223 assessed as reduction in bacterial growth measured for 24 to 48 hrs by broth microdilution method; assay type: functional, organism-based; details: time 24-48 hrs; method in brief: as §1
Klebsiella pneumoniae = test: Antibacterial activity against Klebsiella pneumoniae ATCC 10031 assessed as reduction in bacterial growth measured for 24 to 48 hrs by broth microdilution method; assay type: functional, organism-based; details: time 24-48 hrs; method in brief: as §1
Pseudomonas aeruginosa = test: Antibacterial activity against Pseudomonas aeruginosa ATCC 27853 assessed as reduction in bacterial growth measured for 24 to 48 hrs by broth microdilution method; assay type: functional, organism-based; details: time 24-48 hrs; method in brief: as §1

Row | SMILES | MIC (Escherichia coli [1]) [µM] | MIC (Staphylococcus aureus [2]) [µM] | MIC (Staphylococcus aureus [3]) [µM] | MIC [4] [µM] | MIC (Enterococcus faecalis [5]) [µM] | IC50 (HK-2) [µM] | fold change (FC) (HepG2 [6]) | IC50 (HepG2 [7]) [µM] | MIC [8] [µM] | MIC (Staphylococcus aureus [9]) [µM] | MIC (Escherichia coli [10]) [µM] | MIC (Staphylococcus aureus [11]) [µM] | MIC (Enterococcus faecalis [12]) [µM] | other results
1 | O=C(N/N=C/c1cc(I)cc(I)c1O)c1ccc(C(F)(F)F)cc1 | > 250 | 31.2 (≈ 17.5 µg/mL) | 31.2 (≈ 17.5 µg/mL) | 31.2 (≈ 17.5 µg/mL) | 31.2 (≈ 17.5 µg/mL) | 49.9 | 1.37 | 11.7 | 31.2 (≈ 17.5 µg/mL) | 31.2 (≈ 17.5 µg/mL) | > 250 | 31.2 (≈ 17.5 µg/mL) | 31.2 (≈ 17.5 µg/mL) | –
2 | OC(Cn1cncn1)(Cn1cncn1)c1ccc(F)cc1F [FLUCONAZOLE] | – | – | – | – | – | – | – | – | – | – | – | – | – | MIC (Pichia kudriavzevii [13]): > 104 µM; MIC (Pichia kudriavzevii [14]): > 104 µM; MIC (Lichtheimia corymbifera [15]): > 104 µM; MIC (Candida albicans [16]): 6.5 µM (≈ 1.99 µg/mL); MIC (Candida albicans [17]): 6.5 µM (≈ 1.99 µg/mL); MIC (Candida parapsilosis [18]): 3.3 µM (≈ 1.01 µg/mL); MIC [19]: 52.2 µM (≈ 16 µg/mL); MIC (Lichtheimia corymbifera [20]): > 104 µM; MIC (Candida parapsilosis [21]): 3.3 µM (≈ 1.01 µg/mL); MIC [22]: 52.2 µM (≈ 16 µg/mL)
3 | O=C(N/N=C/c1cc(I)cc(I)c1O)c1ccc(F)cc1 | > 500 | 15.6 (≈ 7.97 µg/mL) | 31.2 (≈ 15.9 µg/mL) | 31.2 (≈ 15.9 µg/mL) | 62.5 (≈ 31.9 µg/mL) | 55.6 | 1.33 | 12.1 | 31.2 (≈ 15.9 µg/mL) | 15.6 (≈ 7.97 µg/mL) | > 500 | 31.2 (≈ 15.9 µg/mL) | 31.2 (≈ 15.9 µg/mL) | MIC (Lichtheimia corymbifera [23]): 125 µM (≈ 63.8 µg/mL); MIC (Candida parapsilosis [24]): 125 µM (≈ 63.8 µg/mL); MIC (Candida parapsilosis [25]): 62.5 µM (≈ 31.9 µg/mL); MIC [26]: 15.6 µM (≈ 7.97 µg/mL); fold change (FC) (HepG2 [27]): 1.36; MIC (Lichtheimia corymbifera [28]): 125 µM (≈ 63.8 µg/mL); MIC (Pichia kudriavzevii [29]): 125 µM (≈ 63.8 µg/mL); MIC (Pichia kudriavzevii [30]): 125 µM (≈ 63.8 µg/mL); MIC (Candida albicans [31]): 62.5 µM (≈ 31.9 µg/mL); MIC [32]: 62.5 µM (≈ 31.9 µg/mL); MIC (Candida albicans [33]): 125 µM (≈ 63.8 µg/mL)
4 | O=C(N/N=C/c1cc(I)cc(I)c1O)c1ccc(O)cc1 | 250 (≈ 127 µg/mL) | 62.5 (≈ 31.8 µg/mL) | 62.5 (≈ 31.8 µg/mL) | 125 (≈ 63.5 µg/mL) | 250 (≈ 127 µg/mL) | – | – | 19.2 | 62.5 (≈ 31.8 µg/mL) | 31.2 (≈ 15.9 µg/mL) | 250 (≈ 127 µg/mL) | 62.5 (≈ 31.8 µg/mL) | 250 (≈ 127 µg/mL) | Activity (Serratia marcescens): inactive; Activity (Staphylococcus aureus [34]): Active; Activity (Klebsiella pneumoniae): inactive; Activity (Pseudomonas aeruginosa): inactive

Source: ChEMBL document CHEMBL4811275, “Iodinated 1,2-diacylhydrazines, benzohydrazide-hydrazones and their analogues as dual antimicrobial and cytotoxic agents” (Bioorg Med Chem, 2021)
